Measured values as given in ChEMBL document CHEMBL4627400, “Discovery of Dihydropyrrolo[1,2-a]pyrazin-3(4H)-one-Based Second-Generation GluN2C- and GluN2D-Selective Positive Allosteric Modulators (PAMs) of the N-Methyl-d-Aspartate (NMDA) Receptor” (J Med Chem, 2020).
Values after ≈ are worked out from the molar mass of the structure shown.

Key:
[1] = molecular target: Glutamate NMDA receptor; Grin1/Grin2c (Rattus norvegicus) (UniProt P35439+Q00961); assay: Positive allosteric modulation of recombinant rat GluN1a/GluN2C receptor expressed in Xenopus laevis oocytes assessed as increase in glycine/L-glutamate-induced channel current at 30 uM by two-electrode voltage clamp method relative to control; format: cell-based
In short: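 Oocytes expressing rat GluN1/GluN2C or GluN2D, held at −40 mV in HEPES-buffered Ba2+ solution, pH 7.4, 23 °C. Current given as percent of agonist-alone response. Doubling concentration is the concentration giving 2-fold response; reported as […] log. 6–19 oocytes from 2–3 frogs.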

[2] = molecular target: Glutamate NMDA receptor; Grin1/Grin2b (Rattus norvegicus, UniProt P35439+Q00960); assay: Positive allosteric modulation of recombinant rat GluN1a/GluN2B receptor expressed in Xenopus laevis oocytes assessed as increase in glycine/L-glutamate-induced channel current at 10 to 30 uM by two-electrode voltage clamp method relative to control; format: cell-based
Glutamate NMDA receptor; Grin1/Grin2b, sequence (Q00960 whole entry, other chains not shown): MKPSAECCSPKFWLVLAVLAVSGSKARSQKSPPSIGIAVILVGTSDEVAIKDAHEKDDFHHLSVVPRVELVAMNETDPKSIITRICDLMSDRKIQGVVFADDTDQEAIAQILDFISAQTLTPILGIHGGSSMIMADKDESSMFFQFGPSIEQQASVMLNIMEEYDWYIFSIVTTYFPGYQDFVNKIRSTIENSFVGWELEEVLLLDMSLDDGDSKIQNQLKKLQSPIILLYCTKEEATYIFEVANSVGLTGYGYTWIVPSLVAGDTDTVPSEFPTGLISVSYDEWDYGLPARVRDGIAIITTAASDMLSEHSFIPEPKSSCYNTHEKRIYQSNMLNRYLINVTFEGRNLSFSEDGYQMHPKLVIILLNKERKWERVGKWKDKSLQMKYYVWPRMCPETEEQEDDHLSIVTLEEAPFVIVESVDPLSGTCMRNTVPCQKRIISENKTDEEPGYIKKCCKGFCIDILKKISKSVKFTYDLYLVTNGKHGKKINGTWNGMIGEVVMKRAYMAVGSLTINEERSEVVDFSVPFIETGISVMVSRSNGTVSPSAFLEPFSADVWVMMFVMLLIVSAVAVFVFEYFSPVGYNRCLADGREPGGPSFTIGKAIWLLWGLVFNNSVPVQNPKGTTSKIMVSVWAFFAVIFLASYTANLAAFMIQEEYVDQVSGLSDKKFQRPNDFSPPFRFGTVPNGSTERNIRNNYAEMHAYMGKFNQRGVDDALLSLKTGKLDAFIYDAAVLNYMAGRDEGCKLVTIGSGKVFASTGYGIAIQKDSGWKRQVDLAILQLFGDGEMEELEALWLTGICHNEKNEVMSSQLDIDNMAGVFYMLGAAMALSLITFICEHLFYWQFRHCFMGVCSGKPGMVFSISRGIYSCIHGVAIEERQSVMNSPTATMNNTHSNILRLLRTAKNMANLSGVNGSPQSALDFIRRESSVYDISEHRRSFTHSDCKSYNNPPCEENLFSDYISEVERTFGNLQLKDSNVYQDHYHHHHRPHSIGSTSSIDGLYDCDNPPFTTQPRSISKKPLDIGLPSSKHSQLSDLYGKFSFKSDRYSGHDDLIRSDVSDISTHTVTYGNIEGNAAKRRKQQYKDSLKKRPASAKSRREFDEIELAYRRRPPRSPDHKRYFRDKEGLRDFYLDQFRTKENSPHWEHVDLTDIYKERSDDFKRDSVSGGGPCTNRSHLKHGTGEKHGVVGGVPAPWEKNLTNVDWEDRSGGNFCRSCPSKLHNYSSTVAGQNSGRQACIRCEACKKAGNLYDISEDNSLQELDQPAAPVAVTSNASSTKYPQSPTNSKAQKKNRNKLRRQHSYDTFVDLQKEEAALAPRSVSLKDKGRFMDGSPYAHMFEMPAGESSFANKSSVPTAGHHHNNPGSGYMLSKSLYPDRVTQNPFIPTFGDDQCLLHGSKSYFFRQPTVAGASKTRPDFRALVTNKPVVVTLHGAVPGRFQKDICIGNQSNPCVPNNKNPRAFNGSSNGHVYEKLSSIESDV
In short: (§1)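 TEVC at −40 mV, 23 °C, in 90 NaCl/1 KCl/0.5 BaCl/0.005 EDTA/10 HEPES (mM), pH 7.4. Oocytes expressed rat GluN1/GluN2A or GluN1/GluN2B. […] Some GluN2A oocytes were BAPTA-loaded. 4–17 oocytes from 1–3 frogs.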

[3] = molecular target: Glutamate NMDA receptor; Grin1/Grin2a (Rattus norvegicus, UniProt P35439+Q00959); assay: Positive allosteric modulation of recombinant rat GluN1a/GluN2A receptor expressed in Xenopus laevis oocytes assessed as increase in glycine/L-glutamate-induced channel current at 10 to 30 uM by two-electrode voltage clamp method relative to control; format: cell-based; in short: as §1
Glutamate NMDA receptor; Grin1/Grin2a, sequence (Q00959 whole entry, other chains not shown): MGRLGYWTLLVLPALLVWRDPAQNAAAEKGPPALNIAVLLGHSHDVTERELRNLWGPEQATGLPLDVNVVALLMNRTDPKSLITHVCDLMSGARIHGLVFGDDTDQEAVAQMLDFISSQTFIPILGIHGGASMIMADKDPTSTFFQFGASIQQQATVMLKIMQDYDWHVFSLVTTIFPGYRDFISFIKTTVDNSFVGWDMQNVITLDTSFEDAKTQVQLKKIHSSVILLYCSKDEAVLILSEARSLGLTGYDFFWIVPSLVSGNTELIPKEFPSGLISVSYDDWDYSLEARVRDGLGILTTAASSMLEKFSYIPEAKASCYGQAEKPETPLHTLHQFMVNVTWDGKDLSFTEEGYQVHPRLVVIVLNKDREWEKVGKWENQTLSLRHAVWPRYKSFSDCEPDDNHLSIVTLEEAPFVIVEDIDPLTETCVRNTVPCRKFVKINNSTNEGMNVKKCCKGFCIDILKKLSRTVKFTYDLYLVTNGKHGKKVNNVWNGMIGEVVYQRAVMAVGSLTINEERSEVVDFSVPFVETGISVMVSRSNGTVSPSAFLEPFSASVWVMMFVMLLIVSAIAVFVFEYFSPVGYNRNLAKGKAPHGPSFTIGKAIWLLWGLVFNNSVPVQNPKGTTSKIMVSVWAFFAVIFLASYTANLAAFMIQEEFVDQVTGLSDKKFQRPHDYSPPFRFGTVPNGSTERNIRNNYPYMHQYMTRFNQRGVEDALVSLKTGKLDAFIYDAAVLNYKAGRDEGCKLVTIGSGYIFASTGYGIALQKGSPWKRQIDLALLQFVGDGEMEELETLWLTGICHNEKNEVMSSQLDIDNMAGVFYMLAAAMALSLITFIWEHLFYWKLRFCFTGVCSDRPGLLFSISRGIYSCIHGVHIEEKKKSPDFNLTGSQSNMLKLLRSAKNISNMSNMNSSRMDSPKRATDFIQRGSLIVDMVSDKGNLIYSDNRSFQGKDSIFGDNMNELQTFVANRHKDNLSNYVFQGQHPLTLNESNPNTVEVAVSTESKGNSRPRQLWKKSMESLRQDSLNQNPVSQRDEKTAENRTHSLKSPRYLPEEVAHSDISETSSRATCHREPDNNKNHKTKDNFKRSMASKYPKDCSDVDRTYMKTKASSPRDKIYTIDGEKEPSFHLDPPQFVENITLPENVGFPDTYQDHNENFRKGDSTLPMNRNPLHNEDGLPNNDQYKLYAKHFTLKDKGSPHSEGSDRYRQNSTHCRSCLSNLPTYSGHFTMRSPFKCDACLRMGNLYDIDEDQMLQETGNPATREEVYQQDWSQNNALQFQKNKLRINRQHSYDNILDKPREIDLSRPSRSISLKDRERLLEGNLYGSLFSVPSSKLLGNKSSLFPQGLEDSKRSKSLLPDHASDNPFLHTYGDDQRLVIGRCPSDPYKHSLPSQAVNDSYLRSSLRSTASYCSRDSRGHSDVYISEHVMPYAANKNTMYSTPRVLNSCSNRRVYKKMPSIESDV

[4] = molecular target: Ionotropic glutamate receptor NMDA 1/2D (Rattus norvegicus) (UniProt P35439+Q62645); assay: Positive allosteric modulation of recombinant rat GluN1a/GluN2D receptor expressed in Xenopus laevis oocytes assessed as increase in glycine/L-glutamate-induced channel current at 30 uM by two-electrode voltage clamp method relative to control; format: cell-based
In short: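 Oocytes expressing rat GluN1/GluN2C or GluN2D, held at −40 mV in HEPES-buffered Ba2+ solution, pH 7.4, 23 °C. […] Current given as percent of agonist-alone response. […] Doubling concentration is the concentration giving 2-fold response; reported as […] log. 6–19 oocytes from 2–3 frogs.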

[5] = molecular target: Ionotropic glutamate receptor NMDA 1/2D (Rattus norvegicus, UniProt P35439+Q62645)
[6] = molecular target: Glutamate NMDA receptor; Grin1/Grin2c (Rattus norvegicus, UniProt P35439+Q00961)
[7] = Aqueous solubility of the compound at pH 7.4 after 30 mins by nephelometric analysis; format: physicochemical; conditions: buffer

SMILES	%max [1] [%]	Activity [2]	Activity [3]	%max [4] [%]	EC50 [5] [nM]	EC50 [6] [nM]	solubility kinetic at 0.5 h [7] [µM]
COc1cc2c(cc1OC)C(COc1cccnc1)N(C(=O)c1cccc(C(F)(F)F)c1)CC2 (stereo not drawn)	90	Not Active	Not Active	88	–	–	–
COc1ccc(OCC2c3occc3CCN2C(=O)c2cccc(Cl)c2)cc1 (stereo not drawn)	340	Not Active	Not Active	470	7940	6310	–
COc1ccc(OCC2c3ccc(OC)cc3CC(=O)N2CCCC(F)(F)F)cc1 (stereo not drawn)	290	Not Active	Not Active	450	20000	7940	–
COc1ccc(OCC2c3ccc(OC)cc3CC(=O)N2CCc2c[nH]c3ccccc23)cc1 (stereo not drawn)	85	Not Active	Not Active	85	–	–	–
COc1ccc(OCC2c3cnn(C)c3CCN2C(=O)c2cccc(Cl)c2)cc1 (stereo not drawn)	210	Not Active	Not Active	220	–	–	–
COc1ccc(OCC2c3cc(OC)c(OC)cc3CCN2C(=O)c2cccc(Cl)c2)s1 (stereo not drawn)	100	Not Active	Not Active	110	–	–	–
COc1cc2c(cc1OC)C(COc1ncccn1)N(C(=O)c1cccc(C(F)(F)F)c1)CC2 (stereo not drawn)	97	Not Active	Not Active	95	–	–	–
COc1ccc(OC[C@H]2c3cccn3CCN2C(=O)c2cccc(C(F)(F)F)c2)cc1	460	Not Active	Not Active	540	1260	1260	58 (≈ 25 µg/mL)
COc1ccc(OCC2c3sccc3CCN2C(=O)c2cccc(Cl)c2)cc1 (stereo not drawn)	280	Not Active	Not Active	350	3980	3980	46 (≈ 19 µg/mL)
COCCOCCN1C(=O)Cc2cc(OC)ccc2C1COc1ccc(OC)cc1 (stereo not drawn)	98	Not Active	Not Active	100	–	–	–
COc1ccc(OC[C@H]2c3cccn3CC(=O)N2Cc2cccc(C(F)(F)F)c2)cc1	280	Not Active	Not Active	330	794	794	57 (≈ 24.5 µg/mL)
COc1ccc(OCC2c3ccsc3CCN2C(=S)c2cccc(Cl)c2)cc1 (stereo not drawn)	97	Not Active	Not Active	94	–	–	–
COc1cc2c(cc1OC)C(CO)N(C(=O)c1cccc(C(F)(F)F)c1)CC2 (stereo not drawn)	98	Not Active	Not Active	95	–	–	–
COc1ccc(OCC2c3ccc(OC(C)C)cc3CC(=O)N2Cc2cccc(C(F)(F)F)c2)cc1 (stereo not drawn)	280	Not Active	Not Active	310	631	398	–
COc1ccc(OCC2c3cc(OC)c(OC)cc3CCN2C(=O)c2cccc(C(F)(F)F)c2)cc1 (stereo not drawn)	–	Not Active	Not Active	–	–	–	–
COc1ccc(OCC2c3ccc(OC(C)C)cc3CCN2C(=O)c2cccc(Cl)c2)cc1 (stereo not drawn)	240	Not Active	Not Active	250	3160	–	–
COc1ccc(OC[C@H]2c3cccn3CCN2C(=O)c2cccc(Cl)c2)cc1	410	Not Active	Not Active	450	2000	2000	36 (≈ 14.3 µg/mL)
COc1ccc(OC[C@@H]2c3cccn3CCN2C(=O)c2cccc(C(F)(F)F)c2)cc1	99	Not Active	Not Active	98	–	–	58 (≈ 25 µg/mL)
COc1ccc(OCC2c3ccc(OC)cc3CC(=O)N2CCCN(C)C)cc1 (stereo not drawn)	110	Not Active	Not Active	96	–	–	–
COc1ccc(OC[C@@H]2c3cccn3CC(=O)N2Cc2cccc(C(F)(F)F)c2)cc1	84	Not Active	Not Active	88	–	–	57 (≈ 24.5 µg/mL)

SMILES	%max [1] [%]	Activity [2]	Activity [3]	%max [4] [%]	EC50 [5] [nM]	EC50 [6] [nM]	solubility kinetic at 0.5 h [7] [µM]
COc1ccc(OCC2c3ccc(OCC(C)C)cc3CCN2C(=O)c2cccc(Cl)c2)cc1 (stereo not drawn)	–	Not Active	Not Active	–	1260	1000	–
COc1ccc(OCC2c3ccc(OC(C)C)cc3CCN2C(=O)c2cccc(F)c2)cc1 (stereo not drawn)	–	Not Active	Not Active	–	7940	–	–
COc1ccc(OCC2c3sccc3CCN2C(=O)c2ccc(Cl)s2)cc1 (stereo not drawn)	290	Not Active	Not Active	400	5010	5010	–
COc1ccc(OC[C@@H]2c3cccn3CCN2C(=O)c2cccc(Cl)c2)cc1	98	Not Active	Not Active	99	–	–	36 (≈ 14.3 µg/mL)
COc1ccc(OCC2c3cccn3CC(=S)N2Cc2cccc(C(F)(F)F)c2)cc1 (stereo not drawn)	120	Not Active	Not Active	110	–	–	–
COc1ccc(OCC2c3ccc(OCC(C)C)cc3CC(=O)N2Cc2cccc(Cl)c2)cc1 (stereo not drawn)	280	130%	130%	370	631	398	–
COc1ccc(OCC2c3ccc(OC(C)C)cc3CC(=O)N2Cc2cccc(F)c2)cc1 (stereo not drawn)	320	130%	130%	330	2000	1000	–
COc1ccc(OCC2c3sc(C)nc3CCN2C(=O)c2cccc(Cl)c2)cc1 (stereo not drawn)	100	Not Active	Not Active	100	–	–	–
COc1ccc(OCC2c3sccc3CCN2C(=O)/C=C/C(F)(F)F)cc1 (stereo not drawn)	290	Not Active	Not Active	330	15800	12600	–
COc1ccc(OCC2c3cc(OC)c(OC)cc3CC(=O)N2Cc2cccc(Cl)c2)cc1 (stereo not drawn)	270	Not Active	Not Active	340	10000	5010	–
COc1ccc(OCC2c3ccsc3CCN2C(=O)c2cccc(Cl)c2)cc1 (stereo not drawn)	330	Not Active	Not Active	340	5010	3980	–
COc1ccc(OCC2c3ccc(OC(C)C)cc3CCN2C(=O)c2cccc(C(F)(F)F)c2)cc1 (stereo not drawn)	–	Not Active	Not Active	–	2510	1580	–
COc1ccc(OCC2c3ccccc3CCN2C(=O)c2cccc(Cl)c2)cc1 (stereo not drawn)	260	Not Active	Not Active	300	7940	6310	–
COc1ccc(OCC2c3ccc(OC)cc3CC(=O)N2Cc2c[nH]nn2)cc1 (stereo not drawn)	110	Not Active	Not Active	98	–	–	–
COc1ccc(OCC2c3ccc(OC(C)C)cc3CC(=O)N2Cc2cccc(Cl)c2)cc1 (stereo not drawn)	350	Not Active	Not Active	370	501	398	–
COc1ccc(OCC2c3ccc(OC)cc3CC(=O)N2Cc2cccc(Cl)c2)cc1 (stereo not drawn)	270	Not Active	Not Active	330	2510	2000	–
COc1cc2c(cc1OC)C(COC1CCOCC1)N(C(=O)c1cccc(C(F)(F)F)c1)CC2 (stereo not drawn)	100	Not Active	Not Active	95	–	–	–
COc1cc2c(cc1OC)C(COc1ccccn1)N(C(=O)c1cccc(C(F)(F)F)c1)CC2 (stereo not drawn)	96	Not Active	Not Active	97	–	–	–
CCCN1C(=O)Cc2cc(OC)ccc2C1COc1ccc(OC)cc1 (stereo not drawn)	97	Not Active	Not Active	94	–	–	–
